Test results reported in ChEMBL document CHEMBL4842369, “Synthesis, structure-activity relationship and antiviral activity of indole-containing inhibitors of Flavivirus NS2B-NS3 protease” (Eur J Med Chem, 2021).
Calls of active or inactive are those of the source. The calls are words filed in the database; no cut-off is given here.

What was measured:
Nonstructural protein 3 = Nonstructural protein 3 (Zika virus, UniProt A0A024AXB9); assay: Inhibition of Zika virus recombinant NS2B (47 to 95 residues)/NS3 (1 to 177 residues) protease expressed in Escherichia coli BL21 using Bz-Nle-Lys-Lys-Arg-AMC as substrate preincubated for 10 mins by fluorescence-based biochemical assay
Sequence of Nonstructural protein 3 (A0A024AXB9 whole entry, the tested form may be a part): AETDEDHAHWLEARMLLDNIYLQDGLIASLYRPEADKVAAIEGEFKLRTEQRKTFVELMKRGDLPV
Outline: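 ZIKV NS2B-NS3 protease at 1 nM, with 10 µM Bz-Nle-Lys-Lys-Arg-AMC in 20 mM HEPES pH 7.3 containing 0.05% Triton X-100. Compound at increasing concentrations in triplicate, pre-incubated with enzyme 10 min before substrate. Fluorescence (Ex 360/Em 460 nm) read every 30 s. IC50 from dose-response curve fit, 3 independent experiments, standard deviation.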

Genome polyprotein [1] = target: Genome polyprotein (dengue virus type 2, UniProt P29990); assay: Inhibition of Dengue virus 2 NS2B (50 to 95 residues)/NS3 (1 to 182 residues) protease expressed in Escherichia coli BL21 using Bz-Nle-Lys-Lys-Arg-AMC as substrate preincubated for 10 mins by fluorescence-based biochemical assay
Outline: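 Recombinant DENV-2 NS2B-NS3 protease assayed like the ZIKV protease. Bz-Nle-Lys-Lys-Arg-AMC substrate, compound pre-incubated with enzyme 10 min, fluorescence monitored at Ex 360/Em 460 nm. IC50 from dose-response fit of triplicate samples at increasing concentrations.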

Genome polyprotein [2] = target: Genome polyprotein (West Nile virus, UniProt P06935); assay: Inhibition of West Nile virus NS2B (49 to 96 residues)/NS3 (2 to 184 residues) protease expressed in Escherichia coli BL21 using Bz-Nle-Lys-Lys-Arg-AMC as substrate preincubated for 10 mins by fluorescence-based biochemical assay
Sequence of Genome polyprotein (West Nile virus, UniProt P06935) (P06935 1371-1501 limits assumed): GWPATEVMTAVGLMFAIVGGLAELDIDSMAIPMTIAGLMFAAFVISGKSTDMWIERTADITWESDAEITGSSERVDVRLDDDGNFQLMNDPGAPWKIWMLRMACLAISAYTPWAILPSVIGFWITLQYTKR
Sequence of Genome polyprotein (West Nile virus, UniProt P06935) (P06935 1502-2120 limits assumed): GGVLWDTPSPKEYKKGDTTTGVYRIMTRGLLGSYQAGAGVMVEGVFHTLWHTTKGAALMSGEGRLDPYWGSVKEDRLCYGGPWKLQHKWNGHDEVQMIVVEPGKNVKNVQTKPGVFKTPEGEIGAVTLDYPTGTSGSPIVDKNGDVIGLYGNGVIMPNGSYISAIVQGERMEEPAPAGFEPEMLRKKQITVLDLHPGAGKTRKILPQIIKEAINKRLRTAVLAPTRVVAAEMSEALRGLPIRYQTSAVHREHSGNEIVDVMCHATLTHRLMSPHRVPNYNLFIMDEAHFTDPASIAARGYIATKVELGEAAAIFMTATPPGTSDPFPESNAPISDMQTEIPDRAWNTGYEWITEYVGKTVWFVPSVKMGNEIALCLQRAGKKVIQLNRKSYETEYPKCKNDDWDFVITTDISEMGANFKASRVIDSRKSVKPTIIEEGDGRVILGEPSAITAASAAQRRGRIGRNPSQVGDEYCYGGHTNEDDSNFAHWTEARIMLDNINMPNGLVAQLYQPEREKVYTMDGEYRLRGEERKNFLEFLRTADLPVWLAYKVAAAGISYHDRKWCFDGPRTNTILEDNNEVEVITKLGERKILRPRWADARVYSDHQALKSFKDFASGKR
Outline: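 Recombinant WNV NS2B-NS3 protease, tested in the same way as the Zika protease assay. Compound was preincubated with enzyme for 10 min before Bz-Nle-Lys-Lys-Arg-AMC was added. Hydrolysis was followed as AMC fluorescence (Ex 360/Em 460 nm) read every 30 s. IC50 was derived by dose-response curve fitting.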

U-87 MG = assay: Cytotoxicity against human U87 cells assessed as inhibition of growth by MTT assay; format: cell-based; settings: u-87mg atcc
Zika virus = assay: Antiviral activity against Zika virus infected in human U87 cells assessed as reduction in infectious virus in supernatant by measuring infection of Vero cells incubated with supernatant of viral infected U87 cells and measured following infection of supernatants with Vero cells for 7 days by MTT assay; format: functional; settings: U-87 MG, 168 h, time 7 day
Outline: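 U87 cells (2×10^4/well) in DMEM with 2% FBS, infected with ZIKV FLR strain (passage-3 stock) at MOI 0.01 for 1 h, then PBS-washed. Compound added in triplicate, 2 days at 37 °C. Half-log dilutions of supernatant put on Vero monolayers in quadruplicate for 7 days. CPE by microscopy then MTT. TCID50 from highest dilution infecting 2/4 wells. At least 2 independent experiments.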

[3] = target: Genome polyprotein (dengue virus type 2) (UniProt P29990); assay: Competitive inhibition of Dengue virus 2 NS2B (50 to 95 residues)/NS3 (1 to 182 residues) protease expressed in Escherichia coli BL21 using increased concentration of Bz-Nle-Lys-Lys-Arg-AMC substrate
Outline: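 Steady-state kinetics. Initial velocities were measured across a range of inhibitor concentrations and substrate levels. […] Fluorescence was read at Ex 360/Em 460 nm. An IC50 was fitted at each substrate level and plotted against substrate concentration to assign the mode of inhibition.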

SMILES	IC50 (Nonstructural protein 3)	other results
CC(C)(C)c1ccc(-c2ccc3[nH]cc(C(=O)NCC4CCNCC4)c3c2)cc1	11 µM	
CC(C)(C)c1ccc(-c2ccc3c(ccn3Cc3ccc(-c4ccncc4)cc3)c2)cc1	> 50 µM	
O=C(NCC1CCNCC1)c1cc2ccc(-c3ccc(Oc4ccccc4)cc3)cc2[nH]1	1.6 µM	IC50 (Genome polyprotein [1]): 6.5 µM; IC50 (Genome polyprotein [2]): 6.6 µM; CC50 (U-87 MG): > 10 µM; EC68 (Zika virus): 2.5 µM
CC(C)(C)c1ccc(-c2ccc3c(C(=O)NCC4CCNCC4)c[nH]c3c2)cc1	5 µM	IC50 (Genome polyprotein [1]): 30.4 µM; IC50 (Genome polyprotein [2]): 35.1 µM
COc1ccc(-c2ccc3cc(C(=O)NCC4CCNCC4)[nH]c3c2)cc1	1 µM	IC50 (Genome polyprotein [1]): 10.6 µM; IC50 (Genome polyprotein [2]): 20.1 µM
O=C(NCC1CCNCC1)c1cc2cc(-c3ccc(N4CCCCC4)cc3)ccc2[nH]1	11.4 µM	IC50 (Genome polyprotein [1]): 40.2 µM; IC50 (Genome polyprotein [2]): 31 µM
O=C(NC1CCNCC1)c1c[nH]c2cc(-c3ccncc3)ccc12	1 µM	IC50 (Genome polyprotein [1]): 10 µM; IC50 (Genome polyprotein [2]): 10.5 µM; CC50 (U-87 MG): > 10 µM; EC68 (Zika virus): 10 µM
N#Cc1ccc(-c2ccc3[nH]c(C(=O)NCC4CCNCC4)cc3c2)cc1	9.2 µM	
O=C(NCC1CCNCC1)c1c[nH]c2cc(-c3ccc(F)cc3)ccc12	> 50 µM	
O=C(NCC1CCNCC1)c1cc2ccc(C3=CCOCC3)cc2[nH]1	2.2 µM	
O=C(NCC1CCNCC1)c1cc2cc(-c3ccc(-c4ccoc4)cc3)ccc2[nH]1	0.87 µM	
O=C(NCC1CCNCC1)c1cc2cc(-c3cccnc3)ccc2[nH]1	> 50 µM	
O=C(NCC1CCNCC1)c1cc2cc(-c3ccc(N4CCNCC4)cc3)ccc2[nH]1	8.8 µM	
N#Cc1ccc(-c2ccc3c(C(=O)NC4CCNCC4)coc3c2)cc1	> 50 µM	
O=C(NCC1CCNCC1)c1c[nH]c2cc(-c3ccc(CN4CCCCC4)cc3)ccc12	3.1 µM	IC50 (Genome polyprotein [1]): 49.7 µM; IC50 (Genome polyprotein [2]): 32 µM; CC50 (U-87 MG): > 10 µM; EC68 (Zika virus): 10 µM
O=C(NCC1CCNCC1)c1c[nH]c2cc(-c3ccccc3F)ccc12	> 50 µM	
CC(C)(C)c1ccc(-c2ccc3cc(C(=O)NCC4CCNCC4)[nH]c3c2)cc1		IC50 (Genome polyprotein [1]): 15 µM; IC50 (Genome polyprotein [2]): 21.8 µM
O=C(NCC1CCNCC1)c1cc2ccc(-c3ccncc3)cc2[nH]1	19.7 µM	
O=C(NCC1CCNCC1)c1cc2ccc(-c3cccnc3)cc2[nH]1	27.2 µM	
O=C(NCC1CCNCC1)c1cc2cc(-c3ccc(N4CCOCC4)cc3)ccc2[nH]1	33 µM	
CC(C)(C)c1ccc(-c2ccc3c(c2)c(C(=O)NCC2CCNCC2)cn3CCCC2CCNCC2)cc1	14.6 µM	
CC(C)(C)c1ccc(-c2ccc3c(ccn3Cc3ccc(-c4ccoc4)cc3)c2)cc1	> 50 µM	
N#Cc1cccc(-c2ccc3[nH]c(C(=O)NCC4CCNCC4)cc3c2)c1	30.5 µM	

SMILES	IC50 (Nonstructural protein 3)	other results
O=C(NCC1CCNCC1)c1c[nH]c2nc(-c3ccc(CN4CCCCC4)cc3)ccc12	0.45 µM	IC50 (Genome polyprotein [1]): 9.2 µM; IC50 (Genome polyprotein [2]): 8.6 µM; CC50 (U-87 MG): > 10 µM; EC68 (Zika virus): 10 µM
Cc1cc(C#N)ccc1-c1ccc2[nH]c(C(=O)NCC3CCNCC3)cc2c1	40.2 µM	IC50 (Genome polyprotein [1]): > 50 µM; IC50 (Genome polyprotein [2]): > 50 µM
CC(C)(C)c1ccc(-c2cc3[nH]cc(C(=O)NC4CCNCC4)c3cc2-c2ccc(C(C)(C)C)cc2)cc1	4.5 µM	
NC(=O)c1ccc(-c2ccc3cc(C(=O)NCC4CCNCC4)[nH]c3c2)cc1	7.1 µM	
COc1cc(-c2ccc3c(C(=O)NCC4CCNCC4)c[nH]c3c2)cc(OC)c1OC	> 50 µM	
O=C(NCC1CCNCC1)c1c[nH]c2cc(-c3cn[nH]c3)ccc12	5.7 µM	IC50 (Genome polyprotein [1]): 48.3 µM; IC50 (Genome polyprotein [2]): 42 µM
N#Cc1ccc(-c2ccc3[nH]cc(C(=O)NC4CCNCC4)c3c2)cc1	> 50 µM	
O=C(NCC1CCNCC1)c1cc2ccc(-c3ccc(OC(F)(F)F)cc3)cc2[nH]1		IC50 (Genome polyprotein [1]): 10.7 µM; IC50 (Genome polyprotein [2]): 16 µM; CC50 (U-87 MG): > 10 µM; EC68 (Zika virus): > 10 µM
O=C(NCC1CCNCC1)c1cc2cc(-c3cn[nH]c3)ccc2[nH]1	6 µM	
O=C(NCC1CCNCC1)c1cc2ccc(-c3cn[nH]c3)cc2[nH]1	0.99 µM	IC50 (Genome polyprotein [1]): 10.3 µM; IC50 (Genome polyprotein [2]): 3.5 µM; CC50 (U-87 MG): > 10 µM; EC68 (Zika virus): > 10 µM
O=C(NCC1CCNCC1)c1cc2ccc(-c3ccccc3)cc2[nH]1	9.4 µM	
NCc1ccc(-c2ccc3c(C(=O)NCC4CCNCC4)c[nH]c3c2)cc1	> 50 µM	
O=Cc1cccc(-c2ccc3[nH]cc(C(=O)NCC4CCNCC4)c3c2)c1	> 50 µM	
O=C(NCC1CCNCC1)c1cc2ccc(C3=CCNCC3)cc2[nH]1	21 µM	
O=C(NCC1CCNCC1)c1cc2ccc(-c3ccc(F)cc3)cc2[nH]1	14.4 µM	
N#Cc1ccc(-c2ccc3c(C(=O)NCC4CCNCC4)c[nH]c3c2)cc1	21.8 µM	IC50 (Genome polyprotein [1]): 12 µM; IC50 (Genome polyprotein [2]): 50.5 µM
O=C(NCC1CCNCC1)c1cc2ccc(-c3ccsc3)cc2[nH]1	6.4 µM	
O=C(NCC1CCNCC1)c1cc2ccc(-c3ccc(CCO)cc3)cc2[nH]1	45.6 µM	
NCc1ccc(-c2ccc3cc(C(=O)NCC4CCNCC4)[nH]c3c2)cc1	3.2 µM	
O=C(NCC1CCNCC1)c1cc2ccccc2[nH]1	24.6 µM	
O=C(NCC1CCNCC1)c1c[nH]c2cc(-c3cccnc3)ccc12	1.1 µM	
O=C(NCC1CCNCC1)c1cc2cc(-c3ccc(N4CCCC4)cc3)ccc2[nH]1	3.4 µM	
O=C(NCC1CCNCC1)c1c[nH]c2ccc(-c3ccc(F)cc3)cc12	> 50 µM	

SMILES	IC50 (Nonstructural protein 3)	other results
O=C(NCC1CCNCC1)c1cc2cc(-c3ccc(CN4CCCCC4)cc3)ccc2[nH]1	4.7 µM	
COc1cc(-c2ccc3[nH]cc(C(=O)NC4CCNCC4)c3c2)cc(OC)c1OC	> 50 µM	
O=C(NCC1CCNCC1)c1cc2cc(-c3ccc(-c4ccsc4)cc3)ccc2[nH]1	1.1 µM	
O=C(NCCC1CCNCC1)c1c[nH]c2cc(-c3ccncc3)ccc12	0.63 µM	CC50 (U-87 MG): > 10 µM; EC68 (Zika virus): 10 µM
Cc1ccc(-c2ccc3c(C(=O)NCC4CCNCC4)c[nH]c3c2)cc1	48.9 µM	IC50 (Genome polyprotein [1]): > 50 µM; IC50 (Genome polyprotein [2]): > 50 µM
O=C(NCC1CCNCC1)c1c[nH]c2nc(-c3ccc(CN4CCOCC4)cc3)ccc12	0.6 µM	CC50 (U-87 MG): > 10 µM; EC68 (Zika virus): > 10 µM
O=C(NC1CCNCC1)c1cc2ccc(-c3ccncc3)cc2[nH]1	9.8 µM	
O=C(NCC1CCNCC1)c1c[nH]c2cc(-c3ccoc3)c(-c3ccoc3)cc12	0.37 µM	IC50 (Genome polyprotein [1]): 3.1 µM; IC50 (Genome polyprotein [2]): 3.7 µM; CC50 (U-87 MG): > 10 µM; EC68 (Zika virus): 3 µM
O=C(NCC1CCNCC1)c1c[nH]c2cc(-c3ccc(-c4ccccc4)cc3)ccc12	4.2 µM	CC50 (U-87 MG): > 10 µM; EC68 (Zika virus): > 10 µM
O=C(NCC1CCNCC1)c1cc2ccc(-c3ccc(CO)cc3)cc2[nH]1	3.1 µM	CC50 (U-87 MG): > 10 µM; EC68 (Zika virus): > 10 µM
O=C(NCC1CCNCC1)c1cc2ccc(-c3ccc(N4CCCCC4)cc3)cc2[nH]1	7.9 µM	
O=C(NCC1CCNCC1)c1c[nH]c2nc(-c3ccc(C(F)(F)F)cc3)ccc12	18.1 µM	
O=C(NCC1CCNCC1)c1c[nH]c2ccc(-c3ccc(F)cc3F)cc12	> 50 µM	
O=C(NCC1CCNCC1)c1cc2ccc(-c3ccoc3)cc2[nH]1	0.32 µM	IC50 (Genome polyprotein [1]): 1.6 µM; IC50 (Genome polyprotein [2]): 5.7 µM; Activity [3]: inactive; CC50 (U-87 MG): > 10 µM; EC68 (Zika virus): 1 µM
NCc1ccc(-c2ccc3[nH]c(C(=O)NCC4CCNCC4)cc3c2)cc1	9.5 µM	
O=C(NCC1CCNCC1)c1c[nH]c2nc(-c3ccncc3)ccc12	1.9 µM	
O=C(NCC1CCNCC1)c1cc2ccc(-c3ccc(N4CCNCC4)cc3)cc2[nH]1	5.6 µM	
O=C(NCC1CCNCC1)c1cc2cc(-c3ccncc3)ccc2[nH]1	37 µM	
O=C(NC1CCNCC1)c1coc2cc(-c3ccoc3)ccc12	2.86 µM	
CC(C)(C)c1ccc(-c2ccc3[nH]c(C(=O)NCC4CCNCC4)cc3c2)cc1	7 µM	
O=C(NCC1CCNCC1)c1c[nH]c2cc(-c3ccncc3)ccc12	0.39 µM	
O=C(NCC1CCNCC1)c1c[nH]c2cc(-c3ccc(Cl)nc3)ccc12	42 µM	
